What is called GI50 is the concentration that inhibits growth by half. For orientation: LC50 means the concentration lethal to half of the exposed cells or organisms. Broadly, the TGI is the concentration giving total growth inhibition.

Activity calls are given as the source filed them. The calls are words filed in the database; no cut-off is given here.

Data set [1] has as its system Panel renal (Carcinoma cell lines). Kind of data set: Anticancer activity against human Panel renal (Carcinoma cell lines) assessed as lethality incubated for 48 hrs by Sulphorhodamine B assay. The data set is classed as functional.
The nature of data set [2]: Anticancer activity against human Non-small cell lung cancer cell line assessed as cell growth inhibition incubated for 48 hrs by Sulphorhodamine B assay. The data set is classed as functional. The procedure, abridged:
(§1)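 NCI-60 five-dose screen. Cells in RPMI 1640 with 5% FBS and 2 mM L-glutamine were plated at 5,000–40,000 cells/well and held 24 h before dosing. Compounds came from DMSO stocks and were given at five concentrations (10-fold or ½-log dilutions) for 48 h at 37 °C. Adherent cells were TCA-fixed and stained with SRB; A515 was read. GI50 was set from growth = 50% and TGI from Ti = Tz, using Tz/C/Ti.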
For orientation: The SRB assay estimates cell density from bound dye.

For data set [3], the target named is DNA topoisomerase 2-alpha (Homo sapiens) (UniProt P11388). Briefly: Inhibition of human DNA topoisomerase II-alpha mediated supercoiled pHOT1 plasmid DNA relaxation at 50 uM incubated for 30 mins by ethidium bromide staining based agarose gel electrophoresis analysis. The method, boiled down:
(§2)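 Reaction buffer: 50 mM Tris-Cl pH 8.0, 120 mM KCl, 10 mM MgCl2, 0.5 mM ATP, 0.5 mM DTT. Each reaction held 500 ng supercoiled pHOT1 and 1 U human Topo IIα, with compound at 10–100 μM, for 30 min at 37 °C. Reactions were stopped with glycerol/EDTA/bromophenol blue, run on 1% agarose in TBE, and stained with ethidium bromide. Etoposide 25 μM was the positive control.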

Data set [4] can be described thus: Anticancer activity against human Non-small cell lung cancer cell line assessed as lethality incubated for 48 hrs by Sulphorhodamine B assay. The data set is classed as functional.
Data set [5] deals with Panel prostate (Carcinoma cell lines). Kind of data set: Anticancer activity against human Panel prostate (Carcinoma cell lines) assessed as lethality incubated for 48 hrs by Sulphorhodamine B assay. The data set is classed as functional.
The subject of data set [6] is Panel leukemia (Carcinoma cell lines). Kind of data set: Anticancer activity against human Panel leukemia (Carcinoma cell lines) assessed as lethality incubated for 48 hrs by Sulphorhodamine B assay. The data set is classed as functional.
Data set [7] deals with DNA topoisomerase 2-alpha (Homo sapiens) (UniProt P11388). Kind of data set: Inhibition of human DNA topoisomerase II-alpha mediated supercoiled pHOT1 plasmid DNA relaxation at 100 uM incubated for 30 mins by ethidium bromide staining based agarose gel electrophoresis analysis. The procedure, abridged:
as §2

Data set [8] has as its system Panel breast (Carcinoma cell lines). Briefly: Anticancer activity against human Panel breast (Carcinoma cell lines) assessed as total growth inhibition incubated for 48 hrs by Sulphorhodamine B assay. The data set is classed as functional. The method, boiled down: as §1
In data set [9] the test system is Panel prostate (Carcinoma cell lines). Kind of data set: Anticancer activity against human Panel prostate (Carcinoma cell lines) assessed as cell growth inhibition incubated for 48 hrs by Sulphorhodamine B assay. The data set is classed as functional. The procedure, abridged: as §1
Data set [10] deals with Panel breast (Carcinoma cell lines). Kind of data set: Anticancer activity against human Panel breast (Carcinoma cell lines) assessed as lethality incubated for 48 hrs by Sulphorhodamine B assay. Conditions: read-out: LC50 (the source's name). The data set is classed as functional.
Data set [11] relates to Panel CNS (Carcinoma cell lines). Kind of data set: Anticancer activity against human Panel CNS (Carcinoma cell lines) assessed as cell growth inhibition incubated for 48 hrs by Sulphorhodamine B assay. The data set is classed as functional. The method, boiled down:
as §1

In data set [12] the test system is Calf thymus DNA. Briefly: Binding affinity to calf thymus DNA assessed as maximum absorption wavelength shift at pH 7.4 at 10 uM by UV-vis absorption spectroscopy. The data set is classed as nucleic-acid assay. As to conditions: Bos taurus. The procedure, abridged: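 Absorption titration at 300 K in a 1 cm cell, background subtracted. Compound was fixed (10 μM per legend; 20 μM in methods) with ct-DNA added up to 15–20 μM in 10 mM phosphate buffer, pH 7.4 (A260/A280 1.82). A buffer-addition control was run. K was taken from the 1/(Af−Aobs) vs 1/[DNA] fit.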

In data set [13] the test system is Panel renal (Carcinoma cell lines). Briefly: Anticancer activity against human Panel renal (Carcinoma cell lines) assessed as total growth inhibition incubated for 48 hrs by Sulphorhodamine B assay. The data set is classed as functional.
Data set [14] concerns Panel prostate (Carcinoma cell lines). Briefly: Anticancer activity against human Panel prostate (Carcinoma cell lines) assessed as total growth inhibition incubated for 48 hrs by Sulphorhodamine B assay. The data set is classed as functional. The method, boiled down:
as §1

A short description of data set [15]: Anticancer activity against human Non-small cell lung cancer cell line assessed as total growth inhibition incubated for 48 hrs by Sulphorhodamine B assay. The data set is classed as functional. The procedure, abridged:
as §1

Data set [16] relates to Panel colon (Carcinoma cell lines). Briefly: Anticancer activity against human Panel colon (Carcinoma cell lines) assessed as total growth inhibition incubated for 48 hrs by Sulphorhodamine B assay. The data set is classed as functional. The procedure, abridged: as §1
In data set [17] the target is DNA topoisomerase 2-alpha (Homo sapiens) (UniProt P11388). Briefly: Inhibition of human DNA topoisomerase II-alpha mediated supercoiled pHOT1 plasmid DNA relaxation at 75 uM incubated for 30 mins by ethidium bromide staining based agarose gel electrophoresis analysis. The procedure, abridged:
as §2

The subject of data set [18] is Panel ovarian (Carcinoma cell lines). Kind of data set: Anticancer activity against human Panel ovarian (Carcinoma cell lines) assessed as lethality incubated for 48 hrs by Sulphorhodamine B assay. The data set is classed as functional.
In data set [19] the target is T1, DNA topoisomerase 1 (Homo sapiens) (UniProt P11387).
T1 sequence (whole entry): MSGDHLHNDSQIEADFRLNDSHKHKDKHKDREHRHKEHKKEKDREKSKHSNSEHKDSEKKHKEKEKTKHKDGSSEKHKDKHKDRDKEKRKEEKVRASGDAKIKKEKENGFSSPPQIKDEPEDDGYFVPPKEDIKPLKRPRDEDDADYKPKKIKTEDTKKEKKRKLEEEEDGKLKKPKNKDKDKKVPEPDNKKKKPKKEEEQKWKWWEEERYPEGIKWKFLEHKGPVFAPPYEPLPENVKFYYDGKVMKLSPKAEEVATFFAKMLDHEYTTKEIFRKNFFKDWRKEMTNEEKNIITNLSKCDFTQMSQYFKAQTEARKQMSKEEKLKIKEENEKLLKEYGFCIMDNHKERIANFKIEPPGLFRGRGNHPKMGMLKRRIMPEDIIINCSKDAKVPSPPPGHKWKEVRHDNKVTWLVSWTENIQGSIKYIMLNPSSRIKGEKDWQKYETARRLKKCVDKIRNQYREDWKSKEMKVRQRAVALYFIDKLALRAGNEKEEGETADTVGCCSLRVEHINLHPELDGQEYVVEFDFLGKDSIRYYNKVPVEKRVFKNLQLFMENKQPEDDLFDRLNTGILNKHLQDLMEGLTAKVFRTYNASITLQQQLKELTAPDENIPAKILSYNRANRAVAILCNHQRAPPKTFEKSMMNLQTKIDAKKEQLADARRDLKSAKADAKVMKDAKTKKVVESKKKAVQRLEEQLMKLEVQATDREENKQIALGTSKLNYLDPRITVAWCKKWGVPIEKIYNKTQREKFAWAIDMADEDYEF
Kind of data set: Inhibition of human DNA topoisomerase I mediated supercoiled pHOT1 plasmid DNA relaxation upto 100 uM incubated for 30 mins by ethidium bromide staining based agarose gel electrophoresis analysis.

Data set [20] deals with Panel colon (Carcinoma cell lines). Kind of data set: Anticancer activity against human Panel colon (Carcinoma cell lines) assessed as lethality incubated for 48 hrs by Sulphorhodamine B assay. The data set is classed as functional.
Data set [21] relates to Panel leukemia (Carcinoma cell lines). Kind of data set: Anticancer activity against human Panel leukemia (Carcinoma cell lines) assessed as total growth inhibition incubated for 48 hrs by Sulphorhodamine B assay. The data set is classed as functional.
Data set [22] has as its target Albumin (Bos taurus, UniProt P02769). Kind of data set: Binding affinity to bovine serum albumin assessed as decrease in fluorescence intensity at pH 7.4 at 0 to 30 uM by fluorescence quenching method. Conditions: cattle.
Data set [23] relates to Panel leukemia (Carcinoma cell lines). Kind of data set: Anticancer activity against human Panel leukemia (Carcinoma cell lines) assessed as cell growth inhibition incubated for 48 hrs by Sulphorhodamine B assay. The data set is classed as functional. The method, boiled down:
as §1

DNA topoisomerase 2-alpha (Homo sapiens), sequence (P11388 whole entry): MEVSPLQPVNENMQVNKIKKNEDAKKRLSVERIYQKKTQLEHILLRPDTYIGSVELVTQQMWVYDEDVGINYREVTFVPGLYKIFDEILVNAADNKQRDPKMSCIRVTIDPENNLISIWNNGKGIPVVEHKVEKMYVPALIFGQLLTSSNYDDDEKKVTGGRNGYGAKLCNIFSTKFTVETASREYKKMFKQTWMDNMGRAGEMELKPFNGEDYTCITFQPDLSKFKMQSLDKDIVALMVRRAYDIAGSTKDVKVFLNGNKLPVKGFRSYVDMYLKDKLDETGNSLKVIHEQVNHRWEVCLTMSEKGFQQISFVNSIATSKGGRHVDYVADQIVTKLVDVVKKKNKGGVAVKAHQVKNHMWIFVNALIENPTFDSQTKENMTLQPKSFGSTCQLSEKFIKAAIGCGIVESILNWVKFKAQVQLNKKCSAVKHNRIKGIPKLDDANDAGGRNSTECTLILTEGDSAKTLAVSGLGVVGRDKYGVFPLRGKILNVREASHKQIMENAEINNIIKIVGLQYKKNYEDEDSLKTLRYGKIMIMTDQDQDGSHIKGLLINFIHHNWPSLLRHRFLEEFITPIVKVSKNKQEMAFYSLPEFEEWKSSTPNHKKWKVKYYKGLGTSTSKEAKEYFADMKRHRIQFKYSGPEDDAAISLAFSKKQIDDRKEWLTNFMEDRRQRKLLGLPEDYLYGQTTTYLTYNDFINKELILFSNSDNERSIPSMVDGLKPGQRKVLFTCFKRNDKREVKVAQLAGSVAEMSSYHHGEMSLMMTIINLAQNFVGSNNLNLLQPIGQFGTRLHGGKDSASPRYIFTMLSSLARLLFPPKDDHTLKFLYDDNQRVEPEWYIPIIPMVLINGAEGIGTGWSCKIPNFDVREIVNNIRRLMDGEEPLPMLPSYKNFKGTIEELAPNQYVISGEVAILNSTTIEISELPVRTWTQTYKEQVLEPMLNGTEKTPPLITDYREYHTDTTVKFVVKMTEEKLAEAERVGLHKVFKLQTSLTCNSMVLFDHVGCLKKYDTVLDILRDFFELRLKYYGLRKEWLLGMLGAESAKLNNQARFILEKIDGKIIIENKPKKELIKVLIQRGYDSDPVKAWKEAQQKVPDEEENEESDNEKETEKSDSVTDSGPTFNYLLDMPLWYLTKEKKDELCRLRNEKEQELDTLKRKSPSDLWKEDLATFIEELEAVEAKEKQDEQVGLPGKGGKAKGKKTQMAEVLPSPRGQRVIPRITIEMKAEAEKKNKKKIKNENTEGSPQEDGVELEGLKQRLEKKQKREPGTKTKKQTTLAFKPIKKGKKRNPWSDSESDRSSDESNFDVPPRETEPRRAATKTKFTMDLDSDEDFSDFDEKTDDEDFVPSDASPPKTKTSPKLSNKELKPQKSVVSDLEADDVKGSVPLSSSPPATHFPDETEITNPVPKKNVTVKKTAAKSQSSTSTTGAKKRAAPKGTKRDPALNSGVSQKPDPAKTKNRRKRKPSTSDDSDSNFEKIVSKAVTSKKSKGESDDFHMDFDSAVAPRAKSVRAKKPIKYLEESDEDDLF
Albumin, sequence (P02769 whole entry): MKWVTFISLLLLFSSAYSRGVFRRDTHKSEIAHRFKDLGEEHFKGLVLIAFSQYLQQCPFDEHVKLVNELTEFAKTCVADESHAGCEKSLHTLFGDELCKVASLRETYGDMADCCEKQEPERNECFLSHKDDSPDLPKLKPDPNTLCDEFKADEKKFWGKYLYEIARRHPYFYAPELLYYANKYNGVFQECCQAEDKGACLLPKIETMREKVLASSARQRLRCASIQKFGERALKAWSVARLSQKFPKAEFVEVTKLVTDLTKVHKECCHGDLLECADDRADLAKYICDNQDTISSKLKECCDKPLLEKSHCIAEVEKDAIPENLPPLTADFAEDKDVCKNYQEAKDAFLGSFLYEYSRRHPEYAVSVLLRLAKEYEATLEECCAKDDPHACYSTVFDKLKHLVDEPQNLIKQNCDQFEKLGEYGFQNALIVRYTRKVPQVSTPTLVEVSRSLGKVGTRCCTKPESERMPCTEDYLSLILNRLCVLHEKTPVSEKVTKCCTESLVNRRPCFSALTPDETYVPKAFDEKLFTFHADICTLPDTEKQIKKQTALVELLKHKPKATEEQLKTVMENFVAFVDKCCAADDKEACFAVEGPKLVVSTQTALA

Consider `OCCN1CCN(c2nc(Nc3ccc(-c4nc5ccccc5[nH]4)cc3)c3cn[nH]c3n2)CC1`, for which the LC50 (50% lethal concentration) in [1] worked out at 5.85 µM. Moreover, the GI50 in data set [2] is 1.57 µM; in data set [9], 1.49 µM; in data set [11], 1.47 µM; in data set [23], 0.44 µM. The inhibition entry in data set [3], in data set [7] and in data set [17] was “Active” throughout. For the same compound, the figures for the LC50 (lethal concentration, 50% cell kill) in data set [4] and in data set [20] were 6.26 µM and 5.71 µM, respectively. Also, the values for the LC50 in [5] and in [6] were 5.97 µM and above 100 µM, respectively. In addition, the TGI in [8] is 3.83 µM; in [13], 3.26 µM; in data set [14], 2.96 µM; in data set [15], 3.23 µM; in data set [16], 2.12 µM; in [21], 1.22 µM. In addition, the CC50 in data set [10] came out at 7.02 µM. The Activity in data set [12] was 259 nm; in data set [22], “Active”. In addition, the LC50 (concentration killing 50% of cells) in data set [18] stood at 6.09 µM. In data set [19], the inhibition entry was “inactive”.
Turning to `Fc1ccc(Nc2nc(Nc3ccc(-c4nc5ccccc5[nH]4)cc3)c3cn[nH]c3n2)cc1`, the LC50 (50% lethal concentration) in [1] turned out to be 18.2 µM. Besides, the GI50 in data set [2] turned out to be 2.11 µM; in data set [9], 1.95 µM; in data set [11], 2.06 µM; in data set [23] it was 2.62 µM. The inhibition entry in data set [3], in data set [7] and in [17] was “Active” in each case. Further, the LC50 (lethal concentration, 50% cell kill) in data set [4] was 32.5 µM; in data set [20] it was 6.8 µM. The LC50 is 9.22 µM in data set [5] and above 100 µM in data set [6]. Besides, the TGI in data set [8] came to 4.8 µM; in data set [13], 7.35 µM; in [14], 4.14 µM; in data set [15] it was 5.37 µM; in data set [16], 3.83 µM; in [21], 6.33 µM. Moreover, in data set [10], the CC50 was 19 µM. Also, the Activity in data set [12] was 257 nm; in data set [22], “Active”. Further, the LC50 (concentration killing 50% of cells) in data set [18] was found to be 28.9 µM. The inhibition result in [19] is “inactive”.

Values taken from ChEMBL document CHEMBL5260793, “Novel pyrazolo[3,4-d]pyrimidine with 4-(1H-benzimidazol-2-yl)-phenylamine as broad spectrum anticancer agents: Synthesis, cell based assay, topoisomerase inhibition, DNA intercalation and bovine serum albumin studies” (Eur J Med Chem, 2017).
